Compound activity: PubChem BioAssay, The Scripps Research Institute Molecular Screening Center
Rows were chosen to be rich in hits. Some 2% of all compounds tested hit in one or more screens of this group.
UHRF1 binding: blocks human UHRF1 binding to methylated DNA; Q96T88; UHRF1 binding to methylated oligo, TR-FRET; inhibition, % at 4.4 µM; actives 0.75% (n = 370,000); AID 687016;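 note: UHRF1 SRA domain binding a hemimethylated CpG hairpin DNA probe; 0% = median of test compound wells and 100% = reference inhibitor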
MBD2 DNA inh: inhibitors of human MBD2 binding to methylated oligonucleotide; Q9UBB5; TR-FRET; inhibition, % at 4.4 µM; actives 0.31% (n = 370,000); in the data active = inhibition above about 13%
ASAP1 GAP inh: inhibitors of human ASAP1 ArfGAP activity; Q9ULH1; ASAP1-stimulated ARF1 GTP hydrolysis, GDP FP detection; inhibition, % at 16.5 µM; actives 0.19% (n = 360,000); AID 624377; in the data active = inhibition above about 25%;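 note: 0% = vehicle with enzyme and substrate and 100% = no enzyme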
ARFGAP1 inh: inhibits rat ARF GTPase activating protein 1; actives 0.26% (n = 360,000); inhibition, % at 16.5 µM; Q62848; Arfgap1-stimulated ARF1 GTP hydrolysis, GDP FP detection; AID 651572;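 active = inhibition above a per-plate limit, mean inhibition of low control wells plus 3 SD, cut at about 25% in these data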;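 note: 0% = DMSO wells with enzyme and 100% = wells lacking Arfgap1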
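Assay system: Rat Arfgap1 GAP domain (His6, aa 1-136), purified enzyme | Buffer or medium: HEPES 25 mM pH 7.5, NaCl 150 mM, MgCl2, DTT | Schedule: GTP hydrolysis reaction 2 h at 25 °C | Signal: FP of antibody-bound GDP Alexa 633 tracer, ex 620/em 688 nm | Measure: Percent inhibition of Arfgap1-stimulated GTP hydrolysis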
LEDGF integ inh: blocks HIV-1 LEDGF/p75-dependent DNA integration; TR-FRET IN-LEDGF/p75 DNA integration, Eu/Cy5; inhibition, % at 3.7 µM; actives 0.64% (n = 370,000);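 active = inhibition above the screen-wide mean plus 3 SD, cut at about 13% in these data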;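 note: signal is the Cy5 over europium emission ratio at 671 and 618 nm; 0% = plate median of compound wells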
TDP2 absorb: TDP2 (human) inhibition, absorbance primary screen. O95551. recombinant TDP2, T5PNP hydrolysis, p-nitrophenol absorbance 415 nm. inhibition, % at 12.8 µM. actives 0.34% (n = 370,000). AID 720702;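 active = inhibition above the mean of all tested compounds plus 3 SD, set per campaign, cut at about 25% in these data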;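 note: 0% = DMSO with enzyme and 100% = buffer with substrate but no TDP2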
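Material: recombinant human TDP2; quantity: TDP2 enzyme at 120 nM final; medium: Tris-HCl pH 7.5 with MgCl2; compound: single concentration, 12.8 µM nominal, with 1% DMSO; incubation: 2 h enzyme incubation at 37 °C; signal: epi absorbance; measure: percent inhibition; benchmarks: high control without enzyme, low control DMSO plus TDP2; repeats: singlicate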
ASAP1 inh confirm: confirmation of human ASAP1 inhibitors; ASAP1-stimulated Arf1 GTPase, GDP fluorescence polarization; inhibition, % at 16.5 µM; actives 37% (n = 620); AID 624431; shares compounds with ASAP1 GAP inh;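 active = mean inhibition over triplicates exceeds the hit threshold derived for the earlier primary screening run, cut at about 25% in these data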
ARFGAP1 inh conf: rat ARFGAP1 inhibition, confirmed; actives 30% (n = 890); shares compounds with ARFGAP1 inh; inhibition, % at 16.5 µM; AID 651608; ARFGAP1-stimulated ARF1 GTP hydrolysis, GDP tracer FP;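 active = average inhibition over triplicates above the hit cutoff set in the earlier primary screen, cut at about 25% in these data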;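 note: 0% = Arfgap1 plus ARF1-GTP with DMSO and 100% = wells lacking Arfgap1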
Target sequence (Q62848 whole entry, looked up): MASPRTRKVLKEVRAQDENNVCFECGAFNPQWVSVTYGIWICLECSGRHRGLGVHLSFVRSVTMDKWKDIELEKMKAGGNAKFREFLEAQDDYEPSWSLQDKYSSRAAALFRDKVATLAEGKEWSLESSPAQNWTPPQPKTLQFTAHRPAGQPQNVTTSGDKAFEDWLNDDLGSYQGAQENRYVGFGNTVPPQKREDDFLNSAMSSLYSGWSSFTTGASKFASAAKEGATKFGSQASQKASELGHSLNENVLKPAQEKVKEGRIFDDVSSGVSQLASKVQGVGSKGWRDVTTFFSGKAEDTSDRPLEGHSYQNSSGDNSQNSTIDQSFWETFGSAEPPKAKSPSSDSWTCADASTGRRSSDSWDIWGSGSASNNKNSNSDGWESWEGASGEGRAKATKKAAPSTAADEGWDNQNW
UHRF1 ctr MBD2: UHRF1 methyl-oligo binding inhibition as MBD2 counter-screen | shares compounds with MBD2 DNA inh | UHRF1 binding to methylated oligonucleotide, TR-FRET | inhibition, % at 4.4 µM | actives 25% (n = 1,000) | AID 720530;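 note: UHRF1 SRA domain binding a labeled hemimethylated CpG hairpin DNA; 0% = vehicle only and 100% = reference inhibitor with vehicle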
MBD2 DBD conf: confirmation of human MBD2-DBD methylated oligonucleotide binding inhibitors; shares compounds with MBD2 DNA inh; TR-FRET MBD2-DBD binding to methylated oligonucleotide; inhibition, % at 4.4 µM; actives 26% (n = 1,000); AID 720531; in the data active = inhibition above about 14%
TDP2 confirm: confirmation of human TDP2 inhibitors; shares compounds with TDP2 absorb; recombinant human TDP2, absorbance read-out; inhibition, % at 12.8 µM; actives 22% (n = 1,100); AID 743263; in the data active = inhibition above about 25%;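 note: 0% = vehicle with enzyme and 100% = no enzyme buffer only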
Numbers without * were called inactive; . = no result given. Cut-off read from the data, not from the text of the source, unless noted: active = inhibition above about 21%; inactive = the rest.

SMILES	UHRF1 binding	MBD2 DNA inh	ASAP1 GAP inh	ARFGAP1 inh	LEDGF integ inh	TDP2 absorb	ASAP1 inh confirm	ARFGAP1 inh conf	TDP2 confirm	others
CC1CCC(NC(=O)C2CCC(CNS(=O)(=O)c3ccccc3)CC2)CC1 (centres undefined)	7	2	0	-7	8	0	.	.	.
O=[N+]([O-])c1ccc(C=NNC(=S)Nc2ccc(F)cc2)cc1	0	-2	6	10	-3	-10	.	.	.
Cn1cc(S(=O)(=O)NCCc2ccccc2)c(=O)n(C)c1=O	1	3	-1	-7	-1	14	.	.	.
O=C(NC1(O)C(=O)c2ccccc2C1=O)c1ccccc1	-1	-7	53*	37*	10	54*	21	3	84*
Cc1[nH][nH]c(=O)c1C(c1ccc(-c2cccc(C(=O)O)c2)o1)c1c(C)[nH][nH]c1=O	13	0	26*	31*	13	63*	-3	-10	31*
Nc1ccc2nc(-c3cccnc3)[nH]c2c1	-4	-6	12	-14	-1	7	.	.	.
CC(=O)c1ccc(NC2=C(N3CCOCC3)C(=O)c3ccccc3C2=O)cc1	0	-10	27*	25*	5	54*	13	1	38*
Cc1ccc(-c2nnc(SCC(=O)NNC(=S)Nc3ccccc3)n2C2CCCCC2)cc1	-7	-6	.	.	3	-3	.	.	.
CCOc1ccc(S(=O)(=O)NCc2ccncc2)cc1NC(=O)c1ccccc1	-2	4	-13	2	0	16	.	.	.
COc1ccc(-c2nn(C)c3sc(C(=O)NCCN(C)C)cc23)cc1OC	28*	18*	26*	33*	-6	-7	54*	54*	.	UHRF1 ctr MBD2=29*;MBD2 DBD conf=25*
CC(=O)C1=C(C)OC2(O)c3ccccc3C(=O)C12O (centres undefined)	2	-1	43*	14	0	57*	9	.	61*
c1ccc(-c2ccc(CNc3nc(-c4ccccn4)nnc3-c3ccccc3)cc2)cc1	-2	2	.	.	-3	-4	.	.	.
CCOC(=O)C1=C(C)OC2(O)c3ccccc3C(=O)C12O (centres undefined)	5	2	47*	17	12	70*	17	.	81*
Cc1ccc(NC2=C(N3CCOCC3)C(=O)c3ccccc3C2=O)cc1	15	0	36*	24	30*	60*	1	.	51*
O=C(N/N=C/c1cc(Cl)ccc1O)c1ccc(Br)cc1	-3	2	52*	65*	-4	-1	76*	99*	.
Cc1cccc(N=C2C(=O)Nc3c(Cl)cccc32)c1	-5	-3	5	1	-1	9	.	.	.
COc1cc2c(cc1O)CC[n+]1cc3c(OC)c(OC)ccc3cc1-2	-12	-9	2	11	1	11	.	.	.
O=c1[nH]c(Nc2ccccc2)cc2ccccc12	2	-4	25*	33*	37*	69*	13	-1	66*
O=C(O)c1ccc(-n2nc(-c3ccccc3O)nc2-c2ccccc2O)cc1	-3	-2	.	.	-4	-2	.	.	.
